Bioassay records as filed in PubChem.
FGF22 binding = shifts melting point of recombinant human FGF22 | Q9HCT0 | recombinant FGF22 thermal shift, SYPRO orange fluorescence; percent of sucrose octasulfate shift, DMSO zero | activity (Tm shift, normalised), % at 9.99 µM | 1.5% of 340,000 active | AID 651658;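 active = mean Tm shift, scaled 0 neutral to 100 positive control, at about 1.3% or above, every replicate too, limit read from the data; inconclusive = no clear call, values can overlap the other calls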
ERAP1 HTS inh = blocks human ERAP1 aminopeptidase activity; Q9NZ08; recombinant ERAP1, Leu-AMC fluorescence, 60 min; inhibition, % at 10.7 µM; 0.15% of 340,000 active;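 active = mean replicate inhibition of at least 30%, or all replicates individually reaching that 30% level; inactive = mean below 30% and not every replicate reaching it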;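 also: 0% = neutral control wells and 100% = L-leucinethiol positive control wells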
F508del corr = correctors of CFTR F508del function in bronchial epithelial cells; activity (quench increase), % at 7.58 µM; CFBE cells, YFP halide quenching; stimulated with forskolin plus potentiator P3; % fluorescence drop versus neutral controls; 0.36% of 350,000 active;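 active = mean added fluorescence quench of at least 8% versus neutral control, with both replicates also reaching 8%; inconclusive = only one of the mean or replicate conditions met; inactive = mean below 8% and not both replicates reaching 8%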;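 also: cells transiently co-express mutant CFTR-F508del with the halide-sensitive YFP; corrector assay measuring rescue of mutant channel to the surface after 24 h compound exposure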
DENV2 CPE = protects cells from dengue virus 2 cytopathic effect; DENV2-infected cells, cytopathic effect rescue, plate reader; CPE inhibition, % at 9.99 µM; 1.7% of 350,000 active; in the data active = CPE inhibition above about 20%, passing the limit was not always enough; inconclusive = no clear call, values can overlap the other calls; tested in BHK-21 cells;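 also: 0% = median of neutral control wells and 100% = median of positive control wells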
E-selectin induc = E-selectin induction on HUVECs. P16581. HUVEC E-selectin immunofluorescence imaging; normalized: neutral wells 0, TNF-alpha wells 100. activation, % at 7.58 µM. 0.37% of 260,000 active. AID 686992;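 active = mean E-selectin-positive cell signal at least 10% of the positive control, reached in at least 60% of replicates, without over 20% cell loss; inconclusive = no rule given, readout overlaps actives, possibly toxicity-flagged; inactive = the rest, including those meeting only one limit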
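Assay system: HUVEC primary endothelial cells. Input: 3,000 HUVEC seeded per well. Doses: one compound dose added by pin transfer. Read-out basis: % PE-positive cells. Benchmarks: TNF-alpha high, DMSO low. Detection: immunofluorescence imaging. Buffer or medium: EGM-2, gelatin.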
* = called active by the depositor; u = inconclusive; x = no result shown. Only some compounds are listed: those with a hit (about 3.7% of all), similar ones and a draw of the others.

SMILES	FGF22 binding	ERAP1 HTS inh	F508del corr	DENV2 CPE	E-selectin induc
COc1ccc(S(=O)(=O)Nc2ccc3c(c2)CC(=O)N([C@H](C)CO)C[C@H](C)[C@@H](CN(C)C(=O)Nc2ccc4c(c2)OCO4)O3)cc1	0	4	0	26*	0
CN(C)C(=O)c1cccc(-c2ccccc2[C@H]2[C@@H](C#N)N(C(=O)C3CC3)[C@@H]2CO)c1	0	0	-1	69*	0
COc1ccc(C(=O)Nc2ccc3c(c2)C(=O)N(C)C[C@H](OC)[C@@H](C)CN[C@@H](C)CO3)cc1	0	3	1	u	0
O=C(CCCCCCCC(=O)NNC(=O)Nc1ccccc1)NNC(=O)Nc1ccccc1	0	6	-4	115*	x
CC(=O)N[C@H]1CC[C@H](CCNC(=O)Nc2ccc(C(F)(F)F)cc2)O[C@H]1CO	0	1	-1	4	0
CN1C(=O)c2cc(NC(=O)C3CCCC3)ccc2OC[C@H]2O[C@H](CC(=O)NCCc3ccncc3)CC[C@H]21	0	2	0	166*	0
CCOC(=O)c1csc(NC(=O)c2cc(=O)c3ccccc3o2)n1	1	4	-3	6	x
C/C(=N\Nc1cccc([N+](=O)[O-])c1)c1cc2ccccc2o1	42	3	3	-4	7
Cc1ccc(S(=O)(=O)Oc2ccccc2-c2ccccc2)cc1	43*	2	2	18	0
COc1ccccc1NC(=O)c1ccc(NC(=O)c2nc3nccc(C)n3n2)cc1	0	-1	-3	3	-1
COCCN(C[C@@H]1N[C@@H](CO)[C@H]1c1ccc(-c2cccnc2)cc1)C(C)=O	0	-1	0	30*	0
COc1ccc(C2CC(c3ccccc3)=NN2C(=O)COC(=O)CNC(=O)c2ccccc2)cc1 (stereo not drawn)	0	1	0	-8	-8
O=C(Nc1ccc(F)cc1)c1cc(-c2ccccc2)no1	43*	1	-3	-11	x
COc1ccc(S(=O)(=O)N(C)C[C@H]2OCCCC[C@H](C)Oc3ccc(NC(=O)Cc4ccccc4)cc3C(=O)N([C@@H](C)CO)C[C@@H]2C)cc1	1	-4	-3	27*	0
O=C(N/N=C/c1oc(O)c2ccccc12)c1ccccc1	44*	3	-1	2	x
C[C@H]1CCCCO[C@@H](CN(C)C(=O)c2ccccc2)[C@@H](C)CN([C@@H](C)CO)C(=O)c2cc(NC(=O)Nc3ccc(C(F)(F)F)cc3)ccc2O1	-1	0	1	-10	0
CCC(=O)Nc1ccc2c(c1)C(=O)N(C)C[C@H](OC)[C@H](C)CN(CC1CCCCC1)[C@H](C)CO2	1	-3	2	-1	0
CC1(C)C2CC=C(/C=N/NC(=O)c3ccccc3O)C1C2 (stereo not drawn)	43*	-2	-3	0	0
COc1ccc2c3c([nH]c2c1)[C@@H](CO)N(C(=O)CN(C)C)CC31CN(Cc2ccccc2)C1	0	-1	-3	39*	0
COc1ccc(CN(C)C[C@@H]2Oc3ccc(NS(C)(=O)=O)cc3C(=O)N([C@H](C)CO)C[C@H]2C)cc1	0	1	-1	25*	7
CCNc1nc(C(=O)O)nc(N2CCOCC2)n1	43*	-2	-3	5	0
CCNC(=O)C[C@H]1CC[C@@H]2[C@@H](COc3ccc(NC(=O)Nc4ccc(F)cc4)cc3C(=O)N2C)O1	1	-3	-2	19	0
CNC(=O)C[C@@H]1CC[C@@H]2[C@H](COc3ccc(NS(=O)(=O)c4cccc(F)c4)cc3C(=O)N2C)O1	0	0	1	-4	0
COc1ccc(C(O)c2nc(-c3cc(F)cc(F)c3)cs2)cc1 (stereo not drawn)	0	-1	0	-7	0
Cn1cccc1C(=O)OCC(=O)NCc1ccc2c(c1)OCO2	0	0	37*	-2	x
COc1ccc(/C=N/OC(=O)Nc2ccccc2OC)cc1	43*	-1	5	8	1
COc1ccccc1-c1ccc([C@@H]2C[C@H]3[C@H](CON3C)CN2C(=O)c2ccc(-c3ccccc3)cc2)cc1	0	8	-1	38*	1
CC(C)(C)c1ccc(C#C[C@@H]2C=C[C@H](O)[C@@H](COC(=O)Nc3ccccc3)O2)cc1	45*	-2	2	u	0
